Common to all, as to type: functional
In assay [1] the test system is G-401. In words: Tested in vitro against human ovarian cancer cells (G-401) for anticancer activity at dose 0 uM (Cell number 1*10 e-4). In short, it runs like this:
(§1)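 G-401 human ovarian cancer cells seeded at 5 × 10^4 cells/mL in serum-free medium, with or without compound at 0–100 μM. Cultured 3 days at 37 °C under 5% CO₂. Living cells were counted by trypan blue dye exclusion and reported as cell number (×10^-4).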

For assay [2], the system named is G-401. In words: Tested in vitro against human ovarian cancer cells (G-401) for anticancer activity at dose 10 uM in presence of + beta galactosidase (Cell number 1*10 e-4). In short, it runs like this: (§2)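 G-401 human ovarian cancer cells seeded at 5 × 10^4 cells/mL in serum-free medium with compound (0–100 μM) plus E. coli β-galactosidase at 1 unit/mL. Cultured 3 days at 37 °C under 5% CO₂. Viable cells were counted by trypan blue exclusion and reported as cell number (×10^-4).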

Assay [3] deals with G-401. The experiment in a line: Tested in vitro against human ovarian cancer cells (G-401) for anticancer activity at dose 0 uM in presence of + beta galactosidase (Cell number 1*10 e-4). In short, it runs like this: as §2
The subject of assay [4] is G-401. The experiment in a line: Tested in vitro against human ovarian cancer cells (G-401) for anticancer activity at dose 1 uM (Cell number 1*10 e-4). In short, it runs like this: as §1
The test system of assay [5] is G-401. The experiment in a line: Tested in vitro against human ovarian cancer cells (G-401) for anticancer activity at dose 100 uM in presence of + beta galactosidase (Cell number 1*10 e-4). In short, it runs like this: as §2
Assay [6] relates to G-401. The experiment in a line: Tested in vitro against human ovarian cancer cells (G-401) for anticancer activity at dose 10 uM (Cell number 1*10 e-4). In short, it runs like this:
as §1

Assay [7] concerns G-401. In words: Tested in vitro against human ovarian cancer cells (G-401) for anticancer activity at dose 1 uM in presence of + beta galactosidase (Cell number 1*10 e-4). An outline of the steps: as §2
Assay [8] has as its system G-401. In words: Tested in vitro against human ovarian cancer cells (G-401) for anticancer activity at dose 100 uM (Cell number 1*10 e-4). An outline of the steps: as §1

`Nc1ccn([C@@H]2O[C@H](CO[C@@H]3O[C@H](CO)[C@H](O)[C@H](O)[C@H]3O)[C@@H](O)[C@@H]2O)c(=O)n1`: the Cell number in assay [1] is 55; in assay [2] it was 6; in assay [3], 46; in assay [4] it was 41; in assay [5], 2; in assay [6] it was 38. In addition, the Cell number is listed as 15 in assay [7] and 56 in assay [8].
Turning to `Nc1ccn([C@@H]2O[C@H](CO)[C@@H](O)[C@@H]2O)c(=O)n1` [CYTARABINE], the Cell number is on record as 55 in assay [1], 0 in assay [4], 0 in assay [6] and 0 in assay [8].

(Values after ChEMBL document CHEMBL1127382, “Synthesis of N-acetylglucosamine-modified ara-C and its effect on ovarian cancer cells” (1994).)
